Sampled rows, rich in hits. Any-hit rate of the full collection: about 1.6%.
HGIII-sPLA2 inh = Blocks human group III sPLA2 activity; Q9NZ20; QFRET BODIPY PC-A2 liposome hydrolysis, fluorescence; inhibition, % at 12.2 µM; 370,000 compounds, 0.56% hits; AID 743126;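 active = inhibition above mean plus 3 SD of compounds lying within the high and low control bounds, cut at about 19% in these data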;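 note: 0% = median of test compound wells and 100% = no enzyme DMSO wells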
procasp7 counter = counter-screen: procaspase-7 (human) activation; recombinant procaspase-7, Ac-DEVD-pNA absorbance 405 nm; D23A/D198A/D206A triple mutant, cannot self-cleave; scale: DMSO 0, 5 µM enzyme 100; activation, % at 8.5 µM; 330,000 compounds, 0.093% hits;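 active = percent activation above the screen-wide mean plus 3 SD, cut at about 25% in these data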
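Assay system: Uncleavable procaspase-7 mutant enzyme / Input: 2 µM procaspase-7 mutant as dispensed / Dosing: single nominal 8.5 µM compound dose, 0.8% DMSO final / Timing: 1 h enzyme–compound preincubation and 2 h substrate reaction, both 25 °C / Detection: p-Nitroaniline absorbance at 405 nm, read at 0 and 120 min / Replication: singlicate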
PLCb3 inh = blocks human PLC-beta3 enzyme activity | Purified PLC-beta3, fluorogenic substrate, fluorescence | 370,000 compounds, 0.18% hits | AID 720704 | inhibition, % at 12.2 µM | Q01970; in the data active = inhibition above about 11%;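 note: 0% = median of compound wells on plate and 100% = full blocker control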
proCasp3 act = activates human procaspase-3 | recombinant procaspase-3 D3A, Ac-DEVD-pNA absorbance 405 nm | activation, % at 8.5 µM | 330,000 compounds, 0.11% hits;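 active = activation above the mean of all tested compounds plus 3 SD, cut at about 21% in these data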;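 note: 0% = DMSO alone and 100% = DMSO wells spiked with extra 5 µM PC-3 D3A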
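Compound: 8.5 µM single point, 0.8% DMSO / Material: Autoprocessing-dead procaspase-3 D3A mutant enzyme / Timing: 1 h preincubation plus 2 h reaction at 25 °C / Medium: Zinc-free HEPES/NaCl buffer with 0.01% Triton X-100 at pH 7.4 / Technique: 405 nm absorbance of p-nitroaniline, reads at 0 and 120 min / Repeats: one well per compound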
PLC-gamma1 inh = PLC-gamma1 (human) inhibition, primary screen | P19174 | 370,000 compounds, 0.84% hits | inhibition, % at 12.2 µM | purified PLC-gamma1, fluorogenic substrate, fluorescence | AID 720700; in the data active = inhibition above about 9.5%
Target sequence (P19174 whole entry, looked up): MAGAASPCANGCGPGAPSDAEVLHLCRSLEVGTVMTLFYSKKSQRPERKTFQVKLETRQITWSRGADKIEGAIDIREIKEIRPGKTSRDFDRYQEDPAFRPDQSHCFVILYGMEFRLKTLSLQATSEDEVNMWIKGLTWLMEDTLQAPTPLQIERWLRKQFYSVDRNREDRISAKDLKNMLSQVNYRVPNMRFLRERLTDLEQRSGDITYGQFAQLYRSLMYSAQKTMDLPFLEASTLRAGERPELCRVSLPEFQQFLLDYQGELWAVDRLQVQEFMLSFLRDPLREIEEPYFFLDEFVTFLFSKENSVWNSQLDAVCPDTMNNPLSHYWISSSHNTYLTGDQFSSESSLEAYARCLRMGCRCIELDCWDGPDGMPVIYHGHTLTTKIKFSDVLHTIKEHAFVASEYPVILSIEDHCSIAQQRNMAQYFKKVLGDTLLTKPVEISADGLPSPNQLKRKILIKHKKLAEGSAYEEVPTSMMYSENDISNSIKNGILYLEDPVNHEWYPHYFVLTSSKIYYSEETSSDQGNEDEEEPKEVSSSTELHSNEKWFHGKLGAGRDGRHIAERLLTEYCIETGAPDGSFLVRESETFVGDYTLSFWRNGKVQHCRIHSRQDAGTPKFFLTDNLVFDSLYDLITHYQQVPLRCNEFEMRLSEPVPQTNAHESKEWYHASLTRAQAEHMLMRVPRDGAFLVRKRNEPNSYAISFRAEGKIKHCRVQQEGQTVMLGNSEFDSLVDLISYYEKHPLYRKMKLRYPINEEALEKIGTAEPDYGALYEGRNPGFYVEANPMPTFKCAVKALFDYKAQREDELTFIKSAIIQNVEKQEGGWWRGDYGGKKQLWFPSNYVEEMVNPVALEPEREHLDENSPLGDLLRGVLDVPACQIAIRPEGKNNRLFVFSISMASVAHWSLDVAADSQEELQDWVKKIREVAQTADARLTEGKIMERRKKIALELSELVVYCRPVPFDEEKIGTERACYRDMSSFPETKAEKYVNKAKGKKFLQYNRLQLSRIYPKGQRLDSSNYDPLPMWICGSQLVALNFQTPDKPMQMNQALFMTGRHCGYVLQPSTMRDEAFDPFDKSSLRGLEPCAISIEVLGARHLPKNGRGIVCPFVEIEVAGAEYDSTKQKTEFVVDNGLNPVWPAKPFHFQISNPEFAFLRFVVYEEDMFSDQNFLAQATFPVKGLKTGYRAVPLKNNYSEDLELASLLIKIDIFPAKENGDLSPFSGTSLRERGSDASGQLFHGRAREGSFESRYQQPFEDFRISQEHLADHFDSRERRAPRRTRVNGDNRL
PC3 D3A act = counter-screen for dual procaspase-3/7 activators: human procaspase-3 activation. recombinant PC-3 D3A, Ac-DEVD-pNA absorbance 405 nm; aspartates 9, 28, 175 changed to alanine; 100% = enzyme control. activation, % at 8.5 µM. 290 tested, under 10 active. shares compounds with procasp7 counter. AID 493114;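 active = mean percent activation across triplicates above a set limit taken from the earlier primary procaspase-3 screen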;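 note: 0% = DMSO wells and 100% = DMSO wells with 5 µM added PC-3 D3A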
Procasp7 act = procaspase-7 (human) activation, dual activator confirmation | shares compounds with procasp7 counter | recombinant procaspase-7, Ac-DEVD-pNA absorbance 405 nm; D23A/D198A/D206A mutant that cannot self-cleave | activation, % at 8.5 µM | 290 tested, under 10 active;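 active = mean activation above a set limit carried over from the earlier primary screen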;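 note: 0% = DMSO only and 100% = DMSO with added 5 µM PC-7 enzyme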
* marks the source's active call; other numbers are inactive results; i = inactive; nt = no result given.

SMILES	HGIII-sPLA2 inh	procasp7 counter	PLCb3 inh	proCasp3 act	PLC-gamma1 inh	PC3 D3A act	Procasp7 act
C=CCNc1nc(N)c(C(=C(C#N)C#N)c2ccc(Br)cc2)s1	1	105*	-236	12	-195	-28	-35
Cc1ccccc1N(C(=O)c1snc(C(N)=O)c1N)C(C(=O)NCc1ccccc1)c1ccc(O)cc1 (stereo unspecified)	-41	40*	-365	-98	-250	-28	-35
Cc1cccc(C2=NN(c3ccc(Br)cc3)[C@@H](C(=O)N3CCOC3=O)[C@@H]2c2ccc(F)cc2)c1	-12	26*	i	35*	i	-29	-35
COc1ccc(N(C(=O)c2snc(C(N)=O)c2N)C(C(=O)NCc2ccc(F)cc2)c2ccc(C)o2)c(OC)c1 (stereo unspecified)	-2	26*	-19	5	-8	2	2
CC(C)N1CC(C(=O)Nc2ccc(Cl)c([N+](=O)[O-])c2)CC1=O (stereo unspecified)	3	-4	0	6	2	nt	nt
COc1ccc2sc(-c3ccc(N(C)C)cc3)c(C#CC(C)(C)O)c2c1	-1	70*	i	49*	i	-30	-36
CS(=O)(=O)c1nc2ccccc2n1Cc1ccccc1	7	-5	3	-11	2	nt	nt
Cc1c(Cc2ccccc2)c(=O)oc2cc(O)ccc12	-26	27*	i	25*	i	-31	-36
CC(=O)N(C(C)=O)c1ncn(C)c1S(=O)(=O)Nc1ccccc1	7	nt	-4	nt	-2	nt	nt
O=c1c(O)c(-c2ccc3c(c2)OCO3)oc2ccccc12	0	30*	i	37*	-485	23*	19
CN(Cc1cccs1)S(=O)(=O)c1ccc(Cl)cc1F	1	2	-7	5	1	nt	nt
CCOc1cc(N2CCOCC2)c(OCC)cc1NC(=O)COC(=O)c1ccc(OC)c([N+](=O)[O-])c1	1	nt	-6	nt	-2	nt	nt
CCN(CC)c1ccc(-c2nn3c(-c4ccccc4OC)nnc3s2)cc1	nt	33*	nt	-1	nt	-31	-36
C=CCOC(=O)C1=C(C)NC(SCC)=C(C#N)C1c1ccc(Cl)cc1 (stereo unspecified)	-13	26*	-90	18	-81	5	6
COc1ccc(N(C(=O)c2ccncc2)S(=O)(=O)c2ccc3c4c(cccc24)C(=O)N3C)cc1	3	32*	-20	-4	-15	-28	-34
COc1ccc(C2CC(c3ccccc3Cl)=NN2c2ccc(S(N)(=O)=O)cc2)cc1 (stereo unspecified)	-8	47*	i	27*	i	-29	-34
O=c1[nH]c2ccccc2n2c(=S)[nH]nc12	10	2	-6	4	-1	nt	nt
COc1c(CC=C(C)C)c(O)cc2oc(=O)c3c4ccc(O)cc4oc3c12	nt	27*	nt	27*	nt	-29	-35
COc1cc(-c2c(C#N)c(N)nc3c2CCCC3)ccc1O	-13	-4	-23	-5	-24	nt	nt
O=C(NC1CC(=O)N(c2ccc(Cl)cc2)C1)N1CCN(C(=O)c2ccco2)CC1 (stereo unspecified)	14	5	0	-5	4	nt	nt
CCN(CC)S(=O)(=O)c1ccc(N2CCCC2)c(NC(=O)C2=NN(c3ccccc3)C(=O)CC2)c1	-12	8	-9	2	-8	nt	nt
C=CCNC(=S)N/N=C/c1ccc(C(F)(F)F)cc1	2	0	4	0	2	nt	nt
COCc1cc(C)nc2sc(C(=O)Nc3ccccc3Br)c(N)c12	-1	36*	i	6	-466	-29	-35
O=[N+]([O-])c1cccc2[nH]c(CNc3nc(N4CCOCC4)nc4c3ncn4-c3ccsc3)nc12	-9	nt	0	nt	-1	nt	nt
CC(C)OC(=O)CC(=O)CSc1nc2c(cc1C#N)CCCCCC2	-6	75*	-132	62*	-88	-29	-27
SMILES	HGIII-sPLA2 inh	procasp7 counter	PLCb3 inh	proCasp3 act	PLC-gamma1 inh	PC3 D3A act	Procasp7 act
CCCC(=O)Nc1ccc(C(=O)Nc2nnc(COC)s2)cc1	1	-3	-2	7	4	nt	nt
C=CC[C@H](CC(=O)N(CCO)Cc1ccccc1)C(=O)NC[C@H](OC(=O)[C@@H](CC=C)Cc1ccc(F)cc1)c1ccccc1	-1	-5	0	-3	4	nt	nt
O=C(Nc1ccc(Oc2ccccc2)cc1)N[C@@H](Cc1ccccc1)C(=O)O	3	3	-20	-1	2	nt	nt
O=C(CNC(=O)c1ccccc1F)Nc1ccccc1C(F)(F)F	-3	1	3	3	3	nt	nt
CC(NC(=O)COC(=O)Cc1ccccc1[N+](=O)[O-])c1ccccc1 (stereo unspecified)	-3	-8	-1	-5	5	nt	nt
N#Cc1cc2c(nc1SCc1nc3ccccc3[nH]1)CCC2	nt	-6	nt	1	nt	nt	nt
CC(=O)c1ccc(OCC(=O)NC2CCCN(Cc3ccccc3F)C2)cc1 (stereo unspecified)	5	nt	-8	nt	1	nt	nt
CN(C)CC/C=C1/c2ccccc2Sc2ccc(Cl)cc21	-6	-7	1	4	4	nt	nt
COc1ccc(S(=O)(=O)N2CCN(C(=O)COc3ccc(C)c(C)c3)CC2)cc1OC	-7	39*	-8	-2	3	1	-2
COc1ccc(-c2cc(C(=O)OC3CCOC3=O)c3ccccc3n2)cc1OC (stereo unspecified)	-4	28*	-143	27*	-123	15	10
O=C(COc1ccc(Br)cc1)N1CCN(c2ccc([N+](=O)[O-])c(N3CCCCC3)c2)CC1	-14	-4	5	2	5	nt	nt
COc1ccc(-c2cc(C(=O)OCC(=O)NC(C)C)c3ccccc3n2)cc1	0	27*	-407	38*	-267	-17	-12
Cc1csc(=O)n1CCC(=O)OCC(=O)Nc1cc([N+](=O)[O-])ccc1Cl	4	6	-5	-11	4	nt	nt
COc1ccc(-c2c(C#N)c(N)nc3c2CCc2ccccc2-3)cc1OC	-4	65*	i	34*	i	-29	-35
Cc1ccc(S(=O)(=O)CC(=O)Nc2nccs2)cc1	1	-3	-5	-4	-1	nt	nt
CCN(CC)c1ccc(/C=N/NC(=S)NCc2ccccc2)cc1	9	43*	-93	67*	-76	-26	-29

Screening results as filed in PubChem.
